LYPLA1 inh – LYPLA1 (human) inhibition in PME1 counter-screen; O75608; recombinant LYPLA1, FP-Rh probe fluorescence polarization; inhibition, % at 5.9 µM; 320,000 tested, 0.16% active; AID 2174;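 active means inhibition above the mean of all tested compounds plus 3 SD, set per campaign, cut at about 14% in these data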;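 further: inhibitors block serine hydrolase probe labeling of LYPLA1 so polarization falls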
PREPL inhibitor – human PREPL enzyme inhibition. Q4J6C6. recombinant PREPL, fluorescence polarization activity-based probe. inhibition, % at 5.96 µM. 320,000 tested, 0.68% active; in the data active means inhibition above about 43%
procasp3 activ – activates human procaspase-3. P42574. recombinant procaspase-3 D3A, Ac-DEVD-pNA absorbance 405 nm. activation, % at 8.5 µM. 330,000 tested, 0.11% active;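 active means activation above the mean of all tested compounds plus 3 SD, cut at about 21% in these data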
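Evaluation: percent activation relative to control range; Material: Procaspase-3 D3A mutant, all three cleavage aspartates alanine; Compound: single dose, 8.5 µM nominal compound, 0.8% DMSO; Replication: one well per compound; Signal: absorbance at 405 nm, 0 and 120 min; Schedule: 1 h preincubation plus 2 h reaction at 25 °C.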
procasp7 counter – activates human procaspase-7, counter-screen for procaspase-3 activators; 330,000 tested, 0.093% active; P55210; recombinant procaspase-7, Ac-DEVD-pNA absorbance 405 nm; D23A/D198A/D206A triple mutant, cannot self-cleave; scale: DMSO 0, 5 µM enzyme 100; activation, % at 8.5 µM; AID 463210;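 active means percent activation above the screen-wide mean plus 3 SD, cut at about 25% in these data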
Target sequence (P55210 whole entry D23A/D198A/D206A): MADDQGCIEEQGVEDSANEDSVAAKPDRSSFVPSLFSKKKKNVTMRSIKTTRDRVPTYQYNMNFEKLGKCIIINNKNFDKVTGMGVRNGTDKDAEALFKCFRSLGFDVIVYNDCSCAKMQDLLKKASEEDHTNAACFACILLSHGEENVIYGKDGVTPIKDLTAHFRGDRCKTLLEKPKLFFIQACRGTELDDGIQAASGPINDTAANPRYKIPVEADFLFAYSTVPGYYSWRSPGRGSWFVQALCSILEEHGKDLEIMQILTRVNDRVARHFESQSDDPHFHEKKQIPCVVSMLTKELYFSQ
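Test system: Procaspase-7 triple mutant (PC-7 D3A). Also added: Ac-DEVD-pNA substrate, 400 µM as added. Schedule: 1 h enzyme–compound preincubation and 2 h substrate reaction, both 25 °C. Signal: p-Nitroaniline absorbance at 405 nm, read at 0 and 120 min. Control set: low DMSO alone, high DMSO plus 5 µM PC-7.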
LYPLA2 inh – counter-screen for PME1 inhibitors: inhibitors of human LYPLA2; O95372; recombinant LYPLA2, FP-Rh probe fluorescence polarization; inhibition, % at 5.9 µM; 320,000 tested, 0.38% active; AID 2177;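 active means inhibition above the screen-wide mean plus 3 SD, limit set per campaign, cut at about 26% in these data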
Target sequence (O95372 whole entry, looked up): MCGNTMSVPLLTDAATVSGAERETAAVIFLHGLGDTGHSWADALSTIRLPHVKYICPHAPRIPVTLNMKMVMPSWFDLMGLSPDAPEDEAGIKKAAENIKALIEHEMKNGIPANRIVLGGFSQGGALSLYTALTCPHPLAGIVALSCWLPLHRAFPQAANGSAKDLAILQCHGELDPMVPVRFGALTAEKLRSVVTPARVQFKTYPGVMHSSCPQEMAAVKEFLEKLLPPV
LYPLA2 conf – counter-screen for PME1 inhibitors: confirmation of human LYPLA2 inhibitors | shares compounds with LYPLA2 inh | recombinant LYPLA2, FP-Rh probe fluorescence polarization | inhibition, % at 5.9 µM | 1,100 tested, 72% active;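 active means mean inhibition across replicates above the hit cutoff set in the primary screen, cut at about 26% in these data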;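 further: blocked labeling of the enzyme by serine hydrolase FP-Rh probe lowers polarization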
LYPLA2 ABPP – LYPLA2 (human) inhibition, late stage results. shares compounds with LYPLA2 inh. rhLYPLA2 in mouse brain proteome, gel ABPP FP-Rh. inhibition, % at 20 µM. 150 tested, 30% active. AID 652029;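 active means inhibition of LYPLA2 enzyme probe labeling above about 50%, limit read from the data; inactive means inhibition below that limit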;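 further: loss of FP-Rh probe labeling of the LYPLA2 gel band measured as band density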
A number is an active result; - = inactive; . = no result given. Shown are actives, neighbours in structure and some others; about 1.1% of the full set was active somewhere.

SMILES	LYPLA1 inh	PREPL inhibitor	procasp3 activ	procasp7 counter	LYPLA2 inh	LYPLA2 conf	others
CCOC(=O)c1c(C)n(CCOc2ccccc2)c2ccc(O)cc12	-	-	-	-	-	.
O=C(CSc1ccccc1)N1CCCC(N2CCN(c3cccc(Cl)c3)CC2)C1 (stereo not drawn)	-	-	-	-	69.3	64.0	LYPLA2 ABPP=-
Cc1cc(C)c(N=C2SCC(=O)N2Cc2ccco2)c(C)c1	-	-	-	-	-	.
Cc1ccc(Cl)cc1N1CCN(C(=O)CCCn2c(=O)c3cccn3c3cccnc32)CC1	-	-	-	-	38	34
CN(C(=O)c1ccc(NC(=O)Cc2ccc(NC(=O)C3CCCN(C(=O)CCc4ccccc4)C3)cc2)cc1)C1CC1 (stereo not drawn)	-	-	-	-	57.8	50.4	LYPLA2 ABPP=-
Cc1cc(=O)oc2cc(Oc3ccc([N+](=O)[O-])cc3[N+](=O)[O-])ccc12	-	-	-	-	36.5	40.5
O=[N+]([O-])c1ccc(Oc2cccc(F)c2)c2ccncc12	-	-	-	-	43.1	43.5
CCOC(=O)C1C(=O)NC(N2CCCCC2)=NC1c1ccccc1 (stereo not drawn)	-	-	-	-	-	.
O=[N+]([O-])c1ccccc1-c1nc(-c2ccc(Br)o2)no1	-	-	-	-	31.9	29.4
Cc1nn(-c2ccccc2)c(C)c1C(=O)OCC(=O)Nc1ccccc1	-	-	-	-	39	-
COc1cccc(NC(=O)NC2CCCc3ccccc32)c1 (stereo not drawn)	-	-	-	-	-	.
O=Cc1cccc(Oc2ccc([N+](=O)[O-])cc2[N+](=O)[O-])c1	-	-	-	-	41.5	27.2
COc1ccc(CCNC(=O)COc2ncnc3cc([N+](=O)[O-])ccc23)cc1	-	-	-	-	-	.
O=S(=O)(c1ccc(NC(=S)N/N=C/c2ccc(O)c(O)c2)cc1)N1CCOCC1	-	-	-	-	-	.
CNC(=O)c1nc(C)c(C2(C)CC(c3cccc([N+](=O)[O-])c3)=NO2)s1 (stereo not drawn)	-	-	-	-	26	29
CC(=O)c1ccc(N2CCN(c3ccc(S(=O)(=O)NCCN(C)C)cc3[N+](=O)[O-])CC2)cc1	-	-	-	-	28.1	31.2
CCCC(=O)Nc1ccc(C(=O)COC(=O)C2CC2C)cc1 (stereo not drawn)	-	-	-	-	29	28
O=C1CCCN1CCC1CCN(C2CC(=O)N(c3ccc(Cl)cc3)C2=O)CC1 (stereo not drawn)	-	-	-	-	33	35
OC(COCc1cccs1)CN1CCN(c2cccc(C(F)(F)F)c2)CC1 (stereo not drawn)	-	-	-	-	34	29
O=C(c1cc2cc(Cl)ccc2[nH]1)N1CCN(c2ccc(F)cc2)CC1	-	-	-	-	-	.
CN(CC(=O)O/N=C(\N)c1ccc([N+](=O)[O-])cc1)S(=O)(=O)c1ccc2ccccc2c1	-	-	-	-	59.1	63.5	LYPLA2 ABPP=-
C#CCOCCOCCOCCNc1nc(N2CCN(C(=O)[C@H](CCC(=O)O)n3cc(C(N)Cc4ccc(O)cc4)nn3)CC2)nc(N2CCN(C(=O)[C@H](Cc3cc4ccccc4[nH]3)n3cc(C(N)[C@H](C)CC)nn3)CC2)n1 (stereo partly drawn)	-	-	-	-	-	.
CCOC(=O)c1cnc(-n2nc(C)cc2C)nc1Nc1ccc(OC)cc1	-	-	-	-	-	.
O=C(Nc1ccc2oc(-c3ccncc3)nc2c1)c1ccc2c(c1)OCCO2	-	-	-	-	28.0	-
O=C(Nc1ccc(S(=O)(=O)N2CCCC2)cc1)c1c(F)cccc1F	-	-	-	-	27.6	-
SMILES	LYPLA1 inh	PREPL inhibitor	procasp3 activ	procasp7 counter	LYPLA2 inh	LYPLA2 conf	others
O=C(c1cc(COc2ccc(F)cc2Cl)on1)N1CCC(OCc2cccnc2)CC1	-	-	-	-	32.5	32.7
CC(C)c1ccc(NC2=NCC(=O)N2Cc2cccs2)cc1	-	-	-	-	33.9	26.4
Cc1ccc(NC(=O)CN2C(=O)S/C(=C\c3cc(C)n(-c4cccc(C(=O)O)c4)c3C)C2=O)cc1	-	-	-	-	48	43
O=C(NNC(=O)c1cc2ccccc2oc1=O)c1ccccc1[N+](=O)[O-]	-	-	-	-	27	-
COc1ccc(C(=O)NCCOc2cccc(Oc3ccccc3)c2)cc1OC	-	-	-	-	-	.
COc1ccc(C)cc1Nc1n[n+](-c2ccccc2)c(-c2c(Cl)cccc2Cl)s1	-	-	-	-	-	.
COc1ccc(Cn2c(=O)[nH]c3cc(C(=O)N4CCN(c5ccccn5)CC4)ccc3c2=O)cc1	-	-	-	-	-	.
COc1cccc(NC(=O)COC(=O)c2c(-c3ccccc3)noc2C)c1	-	-	-	-	28	-
CN(C)c1ccc(-c2sc(Nc3ccccc3)n[n+]2-c2ccc(F)cc2)cc1	-	-	-	-	-	.
Cc1ccc(-n2[nH]c(C)c(C=Nc3ccc4[nH]c(=O)[nH]c4c3)c2=O)cc1	-	-	-	-	-	.
COc1ccc(C2=CC(c3ccc(F)cc3)n3nnnc3N2)cc1 (stereo not drawn)	-	-	-	-	-	.
COc1ccccc1CC(=O)Nc1ccc(S(=O)(=O)N2CC(C)CC(C)C2)cc1 (stereo not drawn)	-	-	-	-	-	.
COc1ccc(-n2nc(C(=O)NCC(=O)N3CCCC3)c3ccccc3c2=O)c(OC)c1	-	-	-	-	-	.
Cc1cccc(NC(=O)c2nc[nH]c2C(=O)N2CCc3ccccc3C2)c1	-	-	-	-	-	.
O=C(CNc1ccc(Br)cc1)Nc1cccc(S(=O)(=O)N2CCCC2)c1	-	-	-	-	-	.
O=c1c2ccccc2ncn1CCCSc1ccc(Cl)cc1	-	-	-	-	34	29
COc1ccc(-n2nc(C(=O)NCC(=O)N3CCN(c4ccc(F)cc4)CC3)c3ccccc3c2=O)c(OC)c1	-	-	-	-	58	62	LYPLA2 ABPP=-
O=C(CSc1nc2ccccc2c(=O)n1-c1ccccc1Cl)NC1CCS(=O)(=O)C1 (stereo not drawn)	-	-	-	-	-	.
CN(C(=O)c1ccc(NC(=O)Cc2cccc(NC(=O)C3CCCN(C(=O)CCc4ccccc4)C3)c2)cc1)C1CCCC1 (stereo not drawn)	-	-	-	-	-	.
Brc1ccc(-c2csc(N3CCc4ccccc4C3)n2)cc1	-	-	-	-	-	.
COc1cccc(-n2c(SCC(N)=O)nc3c([nH]c4ccccc43)c2=O)c1	-	-	-	-	173.5	-
CC(=O)Nc1ccc(NC(=O)CCC(=O)OCC(=O)c2cccc([N+](=O)[O-])c2)cc1	-	-	-	-	-	.
Cc1ccc(NC(=O)CN2C(=O)S/C(=C\c3ccc(C(=O)O)cc3)C2=O)cc1	-	-	-	-	-	.
CC(=O)c1ccc(N2CCN(c3ccc(S(=O)(=O)NCCCN(C)C)cc3[N+](=O)[O-])CC2)cc1	-	-	-	-	26.2	-

From PubChem BioAssay
